Assay results: ChEMBL document CHEMBL5724801, “EUbOPEN Chemogenomics Library - Multiplex” (2024)
Several values for one entry are separate records, joined by “and”; a condition that tells them apart may be missing. Identical values can stand only once.

Columns and labels:
[1] = system: Fibroblast; experiment: Multiplex assay against human fibroblast; type: toxicity, cell-based
Summary of the method: (§1)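 Cells stained live at seeding with Hoechst33342, BioTracker Green Microtubule Cytoskeleton Dye, MitoTracker Red and Annexin V Alexa Fluor 680 were imaged on a CQ1 microscope at 37°C and 5% CO2 after compound addition. Their classification by CellPathfinder machine-learning gating ran from Hoechst high-intensity objects versus normal cells, to healthy, pyknosed or fragmented nuclei among normal cells, to mitotic or apoptotic among pyknosed cells. Tubulin, mitochondrial-mass and membrane-permeability phenotypes are per cents of healthy-nucleus cells.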

[2] = system: HEK-293T; experiment: Multiplex assay against HEK293T; type: toxicity, cell-based; settings: human; summary of the method: as §1
[3] = 12 h, 1 µM, compound concentration 1 uM
[4] = 12 h, 10 µM, compound concentration 10 uM
[5] = 24 h, 1 µM, compound concentration 1 uM
[6] = 24 h, 10 µM, compound concentration 10 uM
[7] = 48 h, 1 µM, compound concentration 1 uM
[8] = 48 h, 10 µM, compound concentration 10 uM

For `CCCN1CCC[C@@H]2Cc3n[nH]cc3C[C@H]21.Cl` [QUINPIROLE HYDROCHLORIDE], the “Population Apoptotic (%)” value [1, 3] was 45% and 52%, the “Population Fragmented Nuclei (%)” value [1, 3] was 14% and 22% and the “Population Healthy Nuclei (%)” value [1, 3] was 65% and 60%. The “Population Hoechst High Intensity Objects (%)” value [1, 3] was 2% and 6%, the “Population Membrane Permeable-Phenotype (%)” value [1, 3] was 0% and 7% and the “Population Mitochondria Different-Phenotype (%)” value [1, 3] was 3% and 6%. The “Population Mitotic Cells (%)” value [1, 3] was 54% and 47%, the “Population Normal (%)” value [1, 3] was 97% and 93% and the “Population Pyknosed Nuclei (%)” value [1, 3] was 20% and 17%. For the same compound, the “Population Tubulin-Different-Phenotype (%)” value [1, 3] was 17% and 50%, the “Total Cell Count” value [1, 3] was 156 and 139 and the “Population Apoptotic (%)” value [1, 4] was 58% and 45%. For the same compound, the “Population Fragmented Nuclei (%)” value [1, 4] was 16% and 23%, the “Population Healthy Nuclei (%)” value [1, 4] was 68% and 59% and the “Population Hoechst High Intensity Objects (%)” value [1, 4] was 4% and 2%. The “Population Membrane Permeable-Phenotype (%)” value [1, 4] was 1% and 10%, the “Population Mitochondria Different-Phenotype (%)” value [1, 4] was 6% and the “Population Mitotic Cells (%)” value [1, 4] was 41% and 54%. For the same compound, the “Population Normal (%)” value [1, 4] was 95% and 97%, the “Population Pyknosed Nuclei (%)” value [1, 4] was 15% and 17% and the “Population Tubulin-Different-Phenotype (%)” value [1, 4] was 33% and 55%. The “Total Cell Count” value [1, 4] was 115 and 184, the “Population Apoptotic (%)” value [1, 5] was 52% and 34% and the “Population Fragmented Nuclei (%)” value [1, 5] was 21% and 28%. For the same compound, the “Population Healthy Nuclei (%)” value [1, 5] was 64% and 53%, the “Population Hoechst High Intensity Objects (%)” value [1, 5] was 1% and 2% and the “Population Membrane Permeable-Phenotype (%)” value [1, 5] was 0% and 1%. For the same compound, the “Population Mitochondria Different-Phenotype (%)” value [1, 5] was 2% and 7%, the “Population Mitotic Cells (%)” value [1, 5] was 47% and 65% and the “Population Normal (%)” value [1, 5] was 98%. The “Population Pyknosed Nuclei (%)” value [1, 5] was 13% and 17%, the “Total Cell Count” value [1, 5] was 172 and 150 and the “Population Apoptotic (%)” value [1, 6] was 75% and 55%. The “Population Fragmented Nuclei (%)” value [1, 6] was 22% and 38%, the “Population Healthy Nuclei (%)” value [1, 6] was 67% and 51% and the “Population Hoechst High Intensity Objects (%)” value [1, 6] was 2% and 1%. For the same compound, the “Population Membrane Permeable-Phenotype (%)” value [1, 6] was 0% and 7%, the “Population Mitochondria Different-Phenotype (%)” value [1, 6] was 7% and 3% and the “Population Mitotic Cells (%)” value [1, 6] was 25% and 45%. The “Population Normal (%)” value [1, 6] was 97% and 98%, the “Population Pyknosed Nuclei (%)” value [1, 6] was 10% and 9% and the “Population Tubulin-Different-Phenotype (%)” value [1, 6] was 32% and 39%. The “Total Cell Count” value [1, 6] was 119 and 209, the “Population Apoptotic (%)” value [1, 7] was 68% and 38% and the “Population Fragmented Nuclei (%)” value [1, 7] was 23% and 37%. The “Population Healthy Nuclei (%)” value [1, 7] was 62% and 53%, the “Population Hoechst High Intensity Objects (%)” value [1, 7] was 3% and 1% and the “Population Membrane Permeable-Phenotype (%)” value [1, 7] was 0% and 8%. For the same compound, the “Population Mitochondria Different-Phenotype (%)” value [1, 7] was 3% and 4%, the “Population Mitotic Cells (%)” value [1, 7] was 32% and 61% and the “Population Normal (%)” value [1, 7] was 96% and 98%. For the same compound, the “Population Pyknosed Nuclei (%)” value [1, 7] was 14% and 8%, the “Population Tubulin-Different-Phenotype (%)” value [1, 7] was 21% and 42% and the “Total Cell Count” value [1, 7] was 175 and 157. The “Population Apoptotic (%)” value [1, 8] was 53% and 46%, the “Population Fragmented Nuclei (%)” value [1, 8] was 23% and 43% and the “Population Healthy Nuclei (%)” value [1, 8] was 65% and 48%. For the same compound, the “Population Hoechst High Intensity Objects (%)” value [1, 8] was 1% and 3%, the “Population Membrane Permeable-Phenotype (%)” value [1, 8] was 2% and the “Population Mitochondria Different-Phenotype (%)” value [1, 8] was 6% and 4%. For the same compound, the “Population Mitotic Cells (%)” value [1, 8] was 46% and 53%, the “Population Normal (%)” value [1, 8] was 98% and 96% and the “Population Pyknosed Nuclei (%)” value [1, 8] was 11% and 8%. For the same compound, the “Population Tubulin-Different-Phenotype (%)” value [1, 8] was 31% and 48%, the “Total Cell Count” value [1, 8] was 119 and 192 and the “Population Apoptotic (%)” value [2, 3] was 32% and 63%. The “Population Fragmented Nuclei (%)” value [2, 3] was 6% and 4%, the “Population Healthy Nuclei (%)” value [2, 3] was 84% and 82% and the “Population Hoechst High Intensity Objects (%)” value [2, 3] was 6% and 3%. For the same compound, the “Population Membrane Permeable-Phenotype (%)” value [2, 3] was 0%, the “Population Mitochondria Different-Phenotype (%)” value [2, 3] was 37% and 67% and the “Population Mitotic Cells (%)” value [2, 3] was 67% and 36%. For the same compound, the “Population Normal (%)” value [2, 3] was 93% and 96%, the “Population Pyknosed Nuclei (%)” value [2, 3] was 9% and 12% and the “Population Tubulin-Different-Phenotype (%)” value [2, 3] was 22% and 26%. The “Total Cell Count” value [2, 3] was 447 and 294, the “Population Apoptotic (%)” value [2, 4] was 55% and 46% and the “Population Fragmented Nuclei (%)” value [2, 4] was 11% and 5%. For the same compound, the “Population Healthy Nuclei (%)” value [2, 4] was 72% and 78%, the “Population Hoechst High Intensity Objects (%)” value [2, 4] was 9% and 5% and the “Population Membrane Permeable-Phenotype (%)” value [2, 4] was 0%. For the same compound, the “Population Mitochondria Different-Phenotype (%)” value [2, 4] was 53% and 69%, the “Population Mitotic Cells (%)” value [2, 4] was 44% and 53% and the “Population Normal (%)” value [2, 4] was 90% and 94%. For the same compound, the “Population Pyknosed Nuclei (%)” value [2, 4] was 15% and 16%, the “Population Tubulin-Different-Phenotype (%)” value [2, 4] was 40% and 26% and the “Total Cell Count” value [2, 4] was 381 and 312. The “Population Apoptotic (%)” value [2, 5] was 30% and 29%, the “Population Fragmented Nuclei (%)” value [2, 5] was 12% and 8% and the “Population Healthy Nuclei (%)” value [2, 5] was 79% and 81%. The “Population Hoechst High Intensity Objects (%)” value [2, 5] was 3% and 2%, the “Population Membrane Permeable-Phenotype (%)” value [2, 5] was 0% and the “Population Mitochondria Different-Phenotype (%)” value [2, 5] was 17% and 37%. For the same compound, the “Population Mitotic Cells (%)” value [2, 5] was 70%, the “Population Normal (%)” value [2, 5] was 96% and 97% and the “Population Pyknosed Nuclei (%)” value [2, 5] was 8% and 9%. For the same compound, the “Population Tubulin-Different-Phenotype (%)” value [2, 5] was 14% and 16% and the “Total Cell Count” value [2, 5] was 600 and 390.
